Compound activity from PubChem.
Hits are enriched below; roughly 1.2% of the tested compounds scored in any of these assays.
CaV13 FRET inh: Primary screen for inhibitors of IQ motif and Ca2+-dependent inactivation inhibitor domain binding in CACNA1D, Förster resonance energy transfer in living cells, … | HEK cells, CFP/YFP FRET ICDI-IQ, plate reader, 10 min; percent FRET-ratio fall versus neutral wells | inhibition, % at 12.3 µM | 340,000 compounds, 0.098% hits | AID 743397;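 active = mean replicate inhibition of at least 30% and at least 1% of replicates passing that level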;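 also: 0% = median of the neutral control wells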
FN deposition inh: fibronectin deposition inhibition; AH1F fibroblasts, Alexa488-fibronectin deposition fluorescence, overnight; inhibition, % at 12.6 µM; 350,000 compounds, 0.086% hits; AID 743247;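 active = mean inhibition across replicates of 30% or more, regardless of how many single replicates reach that level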;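 also: positive control wells lacked labelled fibronectin entirely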
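Material – AH1F fibroblast monolayer, labelled fibronectin deposition · Reagent – labelled fibronectin 24 nM · Timing – 1 h adhesion, overnight exposure · Measured by – fluorescence at 485 nm excitation, 525 nm emission · Read-out – inhibition of fibronectin deposition signal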
SR-BI DiI inh: inhibitors of mouse SR-BI mediated HDL lipid uptake; 320,000 compounds, 0.96% hits; inhibition, % at 12.5 µM; ldlA[mSR-BI] CHO cells, DiI-HDL uptake fluorescence, 3 h; AID 488896; Q61009;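 active = mean replicate inhibition of at least 70% and a set share of replicates each scoring 70 or more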;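 also: 0% = median of neutral control wells and 100% = median of positive control wells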
Target sequence (Q61009 whole entry, looked up): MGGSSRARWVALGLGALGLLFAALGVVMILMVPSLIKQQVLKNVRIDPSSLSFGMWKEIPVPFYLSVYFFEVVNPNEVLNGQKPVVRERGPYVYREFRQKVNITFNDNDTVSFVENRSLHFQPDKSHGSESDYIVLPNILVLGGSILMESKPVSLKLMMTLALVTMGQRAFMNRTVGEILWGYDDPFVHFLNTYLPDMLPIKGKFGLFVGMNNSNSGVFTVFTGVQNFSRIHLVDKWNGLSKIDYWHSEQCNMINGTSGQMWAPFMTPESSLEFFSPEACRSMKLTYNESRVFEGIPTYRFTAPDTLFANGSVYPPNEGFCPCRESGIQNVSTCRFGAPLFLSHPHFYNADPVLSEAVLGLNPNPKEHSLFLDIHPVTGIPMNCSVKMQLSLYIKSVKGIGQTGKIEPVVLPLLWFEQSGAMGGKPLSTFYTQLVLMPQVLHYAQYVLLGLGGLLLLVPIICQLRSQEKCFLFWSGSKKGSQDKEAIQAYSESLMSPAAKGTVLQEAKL
Efflux pump mplx: inhibitors of Candida antifungal efflux pumps expressed in yeast; S. cerevisiae Candida pump triplex, Nile Red efflux; inhibition, % at 10 µM; 330,000 compounds, 0.44% hits;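 active = plate passing quality check with inhibition over a set limit, or well fluorescence over plate mean plus 4 SD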;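 also: Nile Red retained in pooled yeast measured as flow cytometry median fluorescence; 0% = buffer negative control and 100% = Enniatin B positive control; higher means more Nile Red kept so more efflux inhibition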
SR-BI DiI-HDL act: enhances SR-BI lipid uptake from DiI-HDL. 320,000 compounds, 0.096% hits. AID 504775. activation, % at 12.5 µM. CHO ldlA[mSR-BI] cells, DiI-HDL uptake fluorescence, 3 h; 100 = double the neutral-control signal;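 active = mean replicate activation of at least 60% and every replicate at or above 60%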;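 also: 0% = median plate neutral-control signal and 100% = twice that signal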
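Assay system: LDL receptor-deficient CHO ldlA cells overexpressing murine SR-BI / Medium: BSA-supplemented, HEPES-buffered Ham's F12, pH 7.4 / Probe or stimulus: DiI-labelled HDL at 10 µg/mL final / Timing: compound with DiI-HDL co-incubation, 3 h at 37 °C / Technique: bottom-read cell fluorescence after medium removal, ex 550/em 595 nm / Measure: HDL uptake via cellular fluorescence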
Yeast cmpd fluor: compound fluorescence in yeast efflux pump counter-screen; shares compounds with Efflux pump mplx; S. cerevisiae AD/pABC3, flow cytometry; fluorescence ratio to DMSO, % at 10 µM; 1,700 compounds, 4% hits; AID 588517;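 active = fluorescence ratio to DMSO above its plate's cutoff, the plate mean ratio plus 5 SD, cut at about 210% in these data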;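 also: unstained yeast with no Nile Red so the signal is compound autofluorescence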
CaMdr1 efflux inh: inhibitors of Candida albicans Mdr1 efflux pump | shares compounds with Efflux pump mplx | S. cerevisiae AD/CaMDR1, Nile Red efflux, flow cytometry | inhibition, % at 10 µM | 1,700 compounds, 1% hits | AID 588518; in the data active = inhibition above about 26%;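 also: 0% = DMSO vehicle and 100% = reference inhibitor; higher means more Nile Red retained so more efflux inhibition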
CaCdr2 efflux inh: blocks the Candida albicans Cdr2 efflux pump in yeast. S. cerevisiae AD/CaCDR2, Nile Red retention, flow cytometry. 1,700 compounds, 4% hits. Nile Red retention ratio vs DMSO, % at 10 µM. shares compounds with Efflux pump mplx; in the data active = Nile Red retention ratio vs DMSO above about 190%;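 also: higher ratio means more blocking of Cdr2 efflux of the dye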
Cdr1 pump inh: inhibitors of Candida albicans Cdr1 efflux pump; shares compounds with Efflux pump mplx; AID 588522; S. cerevisiae AD/CaCDR1, Nile Red efflux, flow cytometry; inhibition, % at 10 µM; 1,700 compounds, 1% hits;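 active = inhibition above the screen-wide mean plus twice its standard deviation, cut at about 32% in these data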
* hit, by the source's call; · = no result shown; + = active, no number.

SMILES | CaV13 FRET inh | FN deposition inh | SR-BI DiI inh | Efflux pump mplx | SR-BI DiI-HDL act | Yeast cmpd fluor | CaMdr1 efflux inh | CaCdr2 efflux inh | Cdr1 pump inh
COc1ccccc1-c1ccc(C2[C@@H]3CN(S(=O)(=O)c4ccccc4)C[C@H]2N3)cc1 (some centres not stated) | · | -2 | · | · | · | · | · | · | ·
N#CCc1nc(-c2cc3ccccc3oc2=O)cs1 | -6 | -3 | -4 | 0 | 4 | · | · | · | ·
Cc1ccc(S(=O)(=O)Nc2cc(C(C(=O)OC(C)C)C(=O)C(F)(F)F)c(O)c3ccccc23)c(C)c1 (configuration not stated) | -4 | 4 | 3 | 13* | -3 | 88 | 0 | 96 | 0
CO[C@H]1CN(C)C(=O)c2cc(NC(C)=O)ccc2OC[C@H](C)N(C(=O)c2cnccn2)C[C@@H]1C | · | 9 | · | · | · | · | · | · | ·
O=C(C[C@@H]1CC[C@H]2[C@@H](COC[C@@H](O)CN2Cc2ccc(C(F)(F)F)cc2)O1)N1CCc2ccccc2C1 | · | 10 | · | · | · | · | · | · | ·
O=C(Nc1ccc(CN2CCOCC2)cc1)c1ccc(Br)o1 | -2 | 2 | · | 1.7* | · | 93 | 0 | 108 | 0
O=C(CN1CCCc2ccccc21)N/N=C/c1c(O)ccc2ccccc12 | -3 | -7 | -195 | 13* | 195* | 94 | 0 | 106 | 0
CCN(CC)C(=O)c1cn(C)c(=O)c2cc(OC)c(OC)cc12 | -4 | -5 | -16 | 0 | 16 | · | · | · | ·
CCOc1ccc(/C=N/NC(=O)c2ccccc2O)cc1CN1CC2CC(C1)c1cccc(=O)n1C2 (configuration not stated) | · | · | 37 | 0.8* | -37 | 85 | 0 | 104 | 0
COc1cccc(-c2c(C(=O)N/N=C(\C)c3ccc(Cl)s3)nnn2-c2nonc2N)c1 | -7 | 3 | -25 | 4.6* | 25 | 104 | 0 | 93 | 0
CC1(C)CC(=O)C2=C(C1)N(CCN1CCOCC1)C1=C(C(=O)CC(C)(C)C1)C2c1cccc(Cl)c1 | 0 | 16 | -26 | 0 | 26 | · | · | · | ·
CC(CNC(=O)c1ccc(OC2CCN(Cc3ccccn3)CC2)cc1)c1ccccc1 (configuration not stated) | -2 | -2 | 37 | 5.3* | -37 | 102 | 0 | 96 | 0
C[C@@H]1CN([C@@H](C)CO)C(=O)c2cc(-c3ccc(F)cc3)cnc2O[C@H]1CN(C)C(=O)Nc1ccc(F)cc1 | · | -9 | · | · | · | · | · | · | ·
C[C@@H]1CN([C@@H](C)CO)S(=O)(=O)c2ccc(-c3ccccc3)cc2O[C@@H]1CN(C)C(=O)C1CC1 | · | -10 | · | · | · | · | · | · | ·
COc1ccc(C2CC(c3ccccc3C(F)(F)F)=NN2c2ccc(S(N)(=O)=O)cc2)cc1 (configuration not stated) | -2 | 3 | 54 | 56* | -54 | 93 | 0 | 114 | 0
Cc1cc(C)c(-c2csc(NC(=O)/C=C/c3cccs3)n2)c(C)c1 | -2 | 3 | 54 | 23* | -54 | 105 | 0 | 91 | 0
COc1ccc(C[C@@H]2CCc3cnnn3COC[C@H](C)NC2=O)cc1 | · | -7 | · | · | · | · | · | · | ·
C[C@H](CO)N1C[C@H](C)[C@H](CN(C)S(=O)(=O)c2ccc(C#N)cc2)Oc2ncc(C#Cc3ccc(C(F)(F)F)cc3)cc2C1=O | · | 0 | · | · | · | · | · | · | ·
N#Cc1ncc(-c2ccc3c(c2)OCCOCCOCCOCCO3)nc1C#N | -3 | -6 | -22 | 9.6* | 22 | 89 | 0 | 112 | 0
CCOC(=O)c1ccc(S(=O)(=O)NNS(=O)(=O)c2ccc(C)cc2)cc1 | -16 | 0 | -11 | 2.1* | 11 | 97 | 0 | 101 | 0
CO[C@@H]1CN(C)C(=O)c2ccc(NS(=O)(=O)CC(F)(F)F)cc2OC[C@@H](C)N(C)C[C@@H]1C | · | 7 | · | · | · | · | · | · | ·
CC(=O)Oc1cccc(/C=c2\sc3nc(-c4ccco4)nn3c2=O)c1 | 0 | · | -7 | 0 | 7 | 79 | 0 | 89 | 0
CC1=C(C)C(c2ccccc2)NC(=S)N1 (configuration not stated) | -6 | 2 | 5 | 5.5* | -5 | 103 | 0 | 104 | 0
COc1ccc(S(=O)(=O)Nc2cc(Sc3ncn[nH]3)c(O)cc2C)cc1 | -6 | 0 | · | 0 | · | 105 | 0 | 96 | 0
O=C(O)C1C2CC3C(OC(=O)C31)C2Cl (configuration not stated) | -4 | -6 | -2 | 6.5* | 2 | 108 | 0 | 106 | 0
SMILES | CaV13 FRET inh | FN deposition inh | SR-BI DiI inh | Efflux pump mplx | SR-BI DiI-HDL act | Yeast cmpd fluor | CaMdr1 efflux inh | CaCdr2 efflux inh | Cdr1 pump inh
CCC1=C(OC(=O)N(CC)CC)N2C(=O)OC(=NCC3CC3)[C@]2(Cc2ccccc2)[C@H]2C1=CC[C@H]1C(=O)N(C)C(=O)[C@H]12 | -10 | 11 | -10 | 0 | 10 | · | · | · | ·
CCC(=O)Nc1ccc2c(c1)OC[C@@H](C)N(Cc1cccnc1)C[C@@H](C)[C@@H](OC)CN(C)C2=O | · | 2 | · | · | · | · | · | · | ·
CSc1ccc(CN(C)CC(=O)Nc2cccc(Br)c2)cc1 | -5 | 5 | -5 | 9.7* | 5 | 112 | 0 | 106 | 0
CN(c1ccccc1)c1ccc(/C=C(\C#N)c2nnc3n2CCCCC3)cc1[N+](=O)[O-] | -7 | -6 | -9 | 16* | 9 | 81 | 0 | 97 | 0
Cc1ccc(C(=O)NNC(=O)CCCN2C(=O)/C(=C/c3ccccc3Cl)SC2=S)cc1 | -4 | 0 | 9 | 0 | -9 | · | · | · | ·
O=C(CCCN1C(=O)/C(=C/c2ccccc2Cl)SC1=S)NNC(=O)c1ccc(Cl)cc1 | -3 | -2 | · | 0.6* | · | 98 | 0 | 100 | 0
O=C1C(=O)N(CC2CCCO2)C(c2ccccc2[N+](=O)[O-])/C1=C(/O)c1ccccc1 (configuration not stated) | 9 | 2 | 11 | 1.4* | -11 | 85 | 0 | 96 | 0
COc1ccc(-c2cc(C(=O)N3CCCCCC3)c3ccccc3n2)cc1OC | -5 | · | · | · | · | · | · | · | ·
C[C@@H]1C/C=C\C[C@@H](c2ccc3c(c2)OCO3)NC(=O)[C@@H](c2ccccc2)CC(=O)N1 | · | -4 | · | · | · | · | · | · | ·
CC(C)=C1C2CCC1C1C(=O)N(c3nc(-c4ccc(C(C)C)cc4)c(C)s3)C(=O)C21 (configuration not stated) | -5 | 1 | 66 | 0.4* | -66 | 105 | 0 | 99 | 0
O=C(C[C@@H]1C=C[C@H](NC(=O)CN2CCOCC2)[C@@H](CO)O1)NCCc1ccncc1 | · | 3 | · | · | · | · | · | · | ·
Cc1ccc(S(=O)(=O)N2C[C@H](O)COC[C@@H]3O[C@@H](CC(=O)NCCN4CCCCC4)CC[C@H]32)cc1 | · | -7 | · | · | · | · | · | · | ·
COc1ccc(/C(N)=N/OC(=O)Oc2ccccc2)cc1OC | -5 | 6 | -1 | 5.8* | 1 | 101 | 0 | 96 | 0
